Data from ChEMBL document CHEMBL4000256, “Light-Regulated NO Release as a Novel Strategy To Overcome Doxorubicin Multidrug Resistance” (ACS Med Chem Lett, 2017).
The source made the active and inactive calls. The calls are words filed in the database; no cut-off is given here.

Key:
Bos taurus = organism: Bos taurus; assay: Binding affinity to calf thymus duplex DNA at 10 uM by fluorescence spectroscopic method
[1] = Stability of the compound in PBS with 3% DMSO; type: physicochemical; details: buffer
[2] = Induction of NO release in pH 7.4 PBS irradiated with 7 mW/cm2 light at 10 uM after 0.5 hrs by amperometric detection assay
Outline: (§1)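 NO release recorded during alternating light (λexc 405 nm) and dark cycles. Solution at 10 μM in PBS (pH 7.4, 10 mM, 3% DMSO), with or without 18 μM ct-DNA.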

Homo sapiens = organism: Homo sapiens; assay: […] in 7 mW/cm'2 irradiated human M14 cells assessed as increase in LDH release at 5 uM measured after 20 mins by spectrophotometric method
[3] = Stability in pH 7.4 PBS irradiated with 7 mW/cm2 light assessed as bleaching in NOP1 band at 10 uM up to 60 mins in presence of calf thymus DNA by absorption spectrum method; type: physicochemical; details: buffer, pH 7.4, 1 h
Outline: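 Absorption spectra recorded after 0, 30, 40, 50 and 60 min irradiation at λexc 405 nm. Solution at 10 μM with 18 μM ct-DNA in PBS (pH 7.4, 10 mM, 3% DMSO).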

[4] = Induction of NO release in pH 7.4 PBS irradiated with 7 mW/cm2 light at 10 uM after 0.5 hrs in presence of calf thymus DNA by amperometric detection assay; outline: as §1
[5] = Half life in DMEM medium; type: physicochemical
M14 [6] = assay: Cytotoxicity against 7 mW/cm'2 irradiated human M14 cells assessed as increase in LDH release at 5 uM measured after 20 mins by spectrophotometric method; type: functional, cell-based
Outline: (§2)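 Cells (M14 melanoma, human fibroblasts or rat H9c2 cardiomyocytes) kept 20 min at room temperature in PBS under 400 nm light (7 mW/cm2), alone or with 5 μM compound, given alone or with equimolar 5 μM doxorubicin. Damage read as extracellular LDH release. Triplicate measurements, n = 3.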

M14 [7] = assay: Dark toxicity in human M14 cells assessed as increase in nitrite levels at 5 uM measured after 20 mins in presence of doxorubicin by Griess reagent based spectrophotometric method; type: cell-based; details: m14, 20 min
Outline: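 M14 melanoma cells held 20 min at room temperature in PBS, either in the dark or under 400 nm light (7 mW/cm2), with 5 μM compound alone or alongside 5 μM doxorubicin. Nitrite in the supernatant measured by Griess assay, in triplicate, n = 3.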

Fibroblast [8] = assay: Dark toxicity against human fibroblasts at 5 uM measured after 20 mins co-incubated with doxorubicin by spectrophotometric method; type: cell-based
Outline: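 Cells (M14 melanoma, human fibroblasts or rat H9c2 cardiomyocytes) kept 20 min at room temperature in PBS in the dark, with 5 μM compound, given alone or with equimolar 5 μM doxorubicin. Cytotoxicity read as extracellular LDH release. Triplicate measurements, n = 3.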

Fibroblast [9] = assay: Cytotoxicity against 7 mW/cm'2 irradiated human fibroblasts at 5 uM coadministered with DOX measured after 20 mins by spectrophotometric method; type: cell-based; outline: as §2
M14 [10] = assay: Cytotoxicity against 7 mW/cm'2 irradiated human M14 cells assessed as increase in LDH release at 5 uM coadministered with DOX measured after 20 mins by spectrophotometric method; type: functional, cell-based; outline: as §2
[11] = target: T1, Broad substrate specificity ATP-binding cassette transporter ABCG2 (Homo sapiens, UniProt Q9UNQ0); assay: Inhibition of BCRP in 7 mW/cm'2 irradiated human M14 cells assessed as nitration of tyrosine in BCRP at 5 uM measured after 20 mins in presence of doxorubicin by immunoblotting
T1 sequence (Q9UNQ0 whole entry): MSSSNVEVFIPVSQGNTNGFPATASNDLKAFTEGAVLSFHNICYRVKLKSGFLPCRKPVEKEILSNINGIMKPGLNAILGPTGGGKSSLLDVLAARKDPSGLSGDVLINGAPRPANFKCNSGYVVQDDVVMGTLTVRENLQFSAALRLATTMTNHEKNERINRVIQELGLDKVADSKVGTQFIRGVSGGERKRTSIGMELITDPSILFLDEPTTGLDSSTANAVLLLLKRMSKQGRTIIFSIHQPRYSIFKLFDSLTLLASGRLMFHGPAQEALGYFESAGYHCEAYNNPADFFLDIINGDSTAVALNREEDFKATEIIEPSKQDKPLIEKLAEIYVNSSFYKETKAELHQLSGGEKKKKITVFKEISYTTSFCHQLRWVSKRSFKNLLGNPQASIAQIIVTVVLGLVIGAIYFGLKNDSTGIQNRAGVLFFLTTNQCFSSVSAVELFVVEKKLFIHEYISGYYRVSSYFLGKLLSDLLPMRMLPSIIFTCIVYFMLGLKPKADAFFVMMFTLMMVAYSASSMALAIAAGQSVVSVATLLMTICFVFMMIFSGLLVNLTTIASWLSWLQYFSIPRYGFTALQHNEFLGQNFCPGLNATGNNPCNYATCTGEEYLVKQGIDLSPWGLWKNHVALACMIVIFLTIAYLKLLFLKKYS
Outline: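 M14 melanoma cells held 20 min at room temperature in PBS under 400 nm light (7 mW/cm2) with 5 μM compound, alone or with equimolar doxorubicin. Nitrated ABC transporters (Pgp, MRP1, MRP4, BCRP) detected by immunoblot.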

Activity (Bos taurus) | Stability [1] | inhibition (Homo sapiens) | Stability [3] | half-life [5] | Structure (SMILES) | Activity [2] | Activity [4] | Activity (M14 [6]) | Activity (M14 [7]) | Activity (Fibroblast [8]) | Activity (Fibroblast [9]) | Activity (M14 [10]) | inhibition (INH) [11]
Active | Stable | Active | Stable | > 24 h | COc1cccc2c1C(=O)c1c(O)c3c(c(O)c1C2=O)C[C@@](O)(C(=O)COC(=O)c1ccc(C(=O)NCCCNc2ccc([N+](=O)[O-])c(C(F)(F)F)c2)cc1)C[C@@H]3O[C@H]1C[C@H](N)[C@H](O)[C@H](C)O1.Cl | Active | Active |  |  |  |  |  | 
 |  |  |  |  | NCCCNc1ccc([N+](=O)[O-])c(C(F)(F)F)c1 |  |  | inactive | Non-Toxic | Non-Toxic | Non-Toxic | Active | Active
